The text below walks through data of ChEMBL document CHEMBL1156071, “Novel L-xylose derivatives as selective sodium-dependent glucose cotransporter 2 (SGLT2) inhibitors for the treatment of type 2 diabetes” (J Med Chem, 2009).

Series [1] can be described thus: Apparent oral clearance in mouse at 10 mg/kg, po. The class given is ADME, organism-based. The arrangement: dose 10 mg/kg, route oral. The conditions noted are these: in vivo.
Series [2] concerns the target T1, Sodium/glucose cotransporter 2 (Homo sapiens, UniProt P31639).
T1 sequence (P31639 whole entry): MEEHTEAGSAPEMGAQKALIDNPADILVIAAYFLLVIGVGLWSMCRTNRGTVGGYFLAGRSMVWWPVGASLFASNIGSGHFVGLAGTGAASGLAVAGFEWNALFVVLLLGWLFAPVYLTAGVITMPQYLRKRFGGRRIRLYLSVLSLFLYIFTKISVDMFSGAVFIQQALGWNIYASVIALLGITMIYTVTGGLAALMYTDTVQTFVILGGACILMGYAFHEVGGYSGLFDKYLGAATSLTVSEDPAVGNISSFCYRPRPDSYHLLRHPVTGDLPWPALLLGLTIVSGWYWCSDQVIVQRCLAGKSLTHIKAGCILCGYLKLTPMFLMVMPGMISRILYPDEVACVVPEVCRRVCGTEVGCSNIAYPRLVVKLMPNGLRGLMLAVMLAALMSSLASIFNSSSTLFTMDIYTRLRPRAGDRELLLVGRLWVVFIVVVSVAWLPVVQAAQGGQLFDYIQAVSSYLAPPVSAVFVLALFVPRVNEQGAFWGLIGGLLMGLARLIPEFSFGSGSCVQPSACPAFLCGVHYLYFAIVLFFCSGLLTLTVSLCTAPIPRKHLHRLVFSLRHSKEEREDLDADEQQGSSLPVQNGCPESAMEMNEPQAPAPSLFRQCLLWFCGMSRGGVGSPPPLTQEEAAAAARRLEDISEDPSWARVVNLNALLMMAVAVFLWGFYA
The series is described as follows: Inhibition of human SGLT2 expressed in HEK293 cells assessed as inhibition of [14C]alpha-methylglucopyranoside uptake. The class given is cell-based. An outline of the steps:
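Cells stably expressing human SGLT2 were used to measure sodium-coupled uptake of [14C]α-methylglucopyranoside, a metabolically stable SGLT-specific glucose analogue. Uptake was measured across increasing compound concentrations, and IC50 was derived from the inhibition of uptake.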

The nature of series [3]: (§1) Apparent volume of distribution with respect to the bioavailability in mouse at 10 mg/kg, po. The series is classed as ADME, organism-based. The conditions noted are these: in vivo, read-out: Vc/F.
Series [4] concerns Mus musculus. The series can be described thus: Oral bioavailability in mouse at 10 mg/kg. The series is classed as ADME, organism-based. To be noted: in vivo.
The nature of series [5]: (§2) Mean resident time in mouse at 1 mg/kg, iv. The class given is ADME, organism-based. Set-up: dose 1 mg/kg, route intravenous. The conditions noted are these: in vivo.
Series [6] in a line: (§3) Tmax in mouse at 1 mg/kg, iv. The class given is ADME, organism-based. The arrangement: dose 1 mg/kg, route intravenous. To be noted: in vivo.
Series [7] in a line: (§4) AUC (0 to infinity) in mouse at 10 mg/kg, po. The series is classed as ADME, organism-based, Plasma. Set-up: time infinity, dose 10 mg/kg, route oral. The conditions noted are these: plasma.
Series [8] in a line: (§5) Mean resident time in mouse at 10 mg/kg, po. The series is classed as ADME, organism-based. Set-up: dose 10 mg/kg, route oral. To be noted: in vivo.
Series [9] in a line: (§6) AUC (0 to infinity) in mouse at 1 mg/kg, iv. The series is classed as ADME, organism-based, Plasma. The arrangement: dose 1 mg/kg, route intravenous, time infinity. The conditions noted are these: plasma.
Series [10] can be described thus: Clearance in mouse at 1 mg/kg, iv. The class given is ADME, organism-based. The arrangement: dose 1 mg/kg, route intravenous. The conditions noted are these: in vivo.
A short description of series [11]: (§7) Half life in mouse at 1 mg/kg, iv. The series is classed as ADME, organism-based. The arrangement: dose 1 mg/kg, route intravenous. The conditions noted are these: in vivo.
Series [12] in a line: (§8) Tmax in mouse at 10 mg/kg, po. The conditions noted are these: in vivo. The arrangement: dose 10 mg/kg, route oral. The class given is ADME, organism-based.
In series [13] the test system is Mus musculus. The series can be described thus: Half life in mouse at 10 mg/kg, po. To be noted: in vivo. Set-up: dose 10 mg/kg, route oral. The series is classed as ADME, organism-based.
Series [14] is described as follows: (§9) Volume of distribution at steady state in mouse at 1 mg/kg, iv. The series is classed as ADME, organism-based. Set-up: dose 1 mg/kg, route intravenous. The conditions noted are these: in vivo, read-out: Vdss.
Series [15] has as its system Mus musculus. The series is described as follows: Apparent volume of distribution with respect to the bioavailability in mouse at 1 mg/kg, iv. The series is classed as ADME, organism-based. The conditions noted are these: in vivo.
Series [16] is described as follows: (§10) AUC(last) in mouse at 10 mg/kg, po. The series is classed as ADME, organism-based, Plasma. Set-up: time 0 - last, dose 10 mg/kg, route oral. The conditions noted are these: plasma.
Series [17] is described as follows: (§11) Cmax in mouse at 10 mg/kg, po. The series is classed as ADME, organism-based. Set-up: dose 10 mg/kg, route oral. To be noted: in vivo.
In series [18] the target is T2, Sodium/glucose cotransporter 2 (Mus musculus, UniProt Q923I7).
T2 sequence (Q923I7 whole entry): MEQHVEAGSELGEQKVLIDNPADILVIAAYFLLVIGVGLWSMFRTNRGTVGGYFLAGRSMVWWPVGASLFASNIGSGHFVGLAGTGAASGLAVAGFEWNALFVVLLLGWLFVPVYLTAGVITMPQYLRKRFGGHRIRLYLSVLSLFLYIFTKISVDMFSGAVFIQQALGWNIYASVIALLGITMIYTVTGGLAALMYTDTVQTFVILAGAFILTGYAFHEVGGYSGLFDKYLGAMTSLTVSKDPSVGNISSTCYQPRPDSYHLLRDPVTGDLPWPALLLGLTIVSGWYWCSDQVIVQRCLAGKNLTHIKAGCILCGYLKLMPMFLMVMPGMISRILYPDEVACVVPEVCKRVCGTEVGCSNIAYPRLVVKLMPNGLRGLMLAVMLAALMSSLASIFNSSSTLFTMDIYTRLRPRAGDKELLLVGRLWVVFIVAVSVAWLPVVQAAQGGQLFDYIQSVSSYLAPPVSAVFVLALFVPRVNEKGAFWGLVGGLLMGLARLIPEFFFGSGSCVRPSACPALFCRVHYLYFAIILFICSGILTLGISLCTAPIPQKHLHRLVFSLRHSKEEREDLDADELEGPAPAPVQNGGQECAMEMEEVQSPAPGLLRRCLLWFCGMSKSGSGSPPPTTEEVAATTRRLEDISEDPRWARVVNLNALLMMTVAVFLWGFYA
The series is described as follows: Inhibition of mouse SGLT2-mediated [14C]alpha-methylglucopyranoside uptake by cell based assay.

The subject of series [19] is Mus musculus. The description is as §1. The conditions noted are these: in vivo. The class given is ADME, organism-based.
The test system of series [20] is Mus musculus. Described as §2. The arrangement: dose 1 mg/kg, route intravenous. The conditions noted are these: in vivo. The series is classed as ADME, organism-based.
Series [21] concerns Mus musculus. The series is described as §3. The class given is ADME, organism-based. The arrangement: dose 1 mg/kg, route intravenous. To be noted: in vivo.
Series [22] concerns Mus musculus. Described as §4. Set-up: time infinity, dose 10 mg/kg, route oral. The class given is ADME, organism-based, Plasma. To be noted: in vivo.
The test system of series [23] is Mus musculus. Described as §5. To be noted: in vivo. Set-up: dose 10 mg/kg, route oral. The series is classed as ADME, organism-based.
For series [24], the system named is Mus musculus. The series is described as §6. The series is classed as ADME, organism-based, Plasma. The arrangement: dose 1 mg/kg, route intravenous, time infinity. To be noted: in vivo.
The test system of series [25] is Mus musculus. The description is as §7. The class given is ADME, organism-based. Set-up: dose 1 mg/kg, route intravenous. The conditions noted are these: in vivo.
Series [26] relates to Mus musculus. The series is described as §8. The conditions noted are these: in vivo. The arrangement: dose 10 mg/kg, route oral. The series is classed as ADME, organism-based.
For series [27], the system named is Mus musculus. The series is described as §9. The conditions noted are these: in vivo. Set-up: dose 1 mg/kg, route intravenous. The class given is ADME, organism-based.
The subject of series [28] is Mus musculus. The series is described as §10. The series is classed as ADME, organism-based, Plasma. Set-up: time 0 - last, dose 10 mg/kg, route oral. To be noted: in vivo.
Series [29] has as its system Mus musculus. Described as §11. The class given is ADME, organism-based. Set-up: dose 10 mg/kg, route oral. To be noted: in vivo.

As a reminder, the CL/F is the apparent clearance, not corrected for the fraction that reaches the circulation. As usually defined, the IC50 is the midpoint of a concentration-inhibition curve. The term MRT denotes a mean duration of stay, worked out from the concentration-time curve. As usually defined, the Tmax is the time at which the peak concentration occurs. The term AUC(0-inf) denotes the area under the concentration-time curve extrapolated to infinity. The term clearance denotes the rate of elimination divided by the concentration. For orientation: half-life means how long it takes for the measured level to halve. One may read the AUC(0-t) as the area under the concentration-time curve up to a stated or last time point. Read a high AUC(0-t) as more exposure. By Cmax is commonly meant the maximum level reached in the sampled fluid or tissue. One may read the AUC as the area under the concentration-time curve, a measure of exposure. In general, Vdss refers to a proportionality between amount in the body and measured concentration, not a real space. High values mean extensive tissue distribution, low ones confinement near the circulation.

In the case of `CCOc1ccc(Cc2cc([C@@H]3OC(OC)[C@@H](O)[C@H](O)[C@H]3O)ccc2Cl)cc1` (mixture of isomers; 7a), the CL/F in series [1] was 35.4 mL/min/kg. Further, the results for the 50% inhibitory concentration (IC50) in [2] and in series [18] were 25 nM and 7.1 nM, respectively. Further, the Vd/F in series [3] came out at 8.48 L/kg. In addition, in the series on Mus musculus [4], the F was determined as 61.2%. Further, the MRT came to 1.62 h in series [5] and 4.6 h in series [8]. For the same compound, the Tmax in [6] and in series [12] was 0.38 h in each case. For the same compound, the AUC(0-inf) in series [7] turned out to be 11.7 µM·h; in [9], 1.91 µM·h. The clearance in [10] is 22.5 mL/min/kg. Moreover, the half-life in series [11] was 1.07 h. Further, the t1/2 in the series on Mus musculus [13] was found to be 2.76 h. In addition, the Vd in [14] worked out at 1.98 L/kg. In addition, the Vc/F with Mus musculus [15] was 1.91 L/kg. Further, in series [16], the AUC(0-t) turned out to be 8.19 µM·h. In series [17], this compound yielded a maximum concentration (Cmax) of 4.38 µM.

With `CCOc1ccc(Cc2cc([C@@H]3OC(OC)[C@@H](O)[C@H](O)[C@H]3O)ccc2Cl)cc1` (mixture of isomers; 7c), the IC50 in [2] was found to be 14 nM; in series [18] it was 6.3 nM. Moreover, the Vc/F was determined as 14.2 L/kg in the series on Mus musculus [19] and 3.08 L/kg in the series with Mus musculus [15]. The same compound had a F in the series with Mus musculus [4] of 100%. In addition, the MRT in the series with Mus musculus [20] was 1.77 h; in the series with Mus musculus [23] it was 8.44 h. The Tmax in the series on Mus musculus [21] and with Mus musculus [26] was 0.25 h each time. In addition, the AUC came out at 17.458 µM·h in the series with Mus musculus [22], 1.481 µM·h with Mus musculus [24] and 16.191 µM·h with Mus musculus [28]. Moreover, the t1/2 in the series on Mus musculus [25] was found to be 1.29 h; in the series with Mus musculus [13], 6.96 h. For the same compound, in the series on Mus musculus [27], the Vdss amounted to 2.93 L/kg. Also, the Cmax in the series with Mus musculus [29] amounted to 6.49 µM.
